According to ChEMBL document CHEMBL1121682, “Cerebrovasodilatation through selective inhibition of the enzyme carbonic anhydrase. 3. 5-(Arylthio)-, 5-(arylsulfinyl)-, and 5-(arylsulfonyl)thiophene-2-sulfonamides” (J Med Chem, 1981):
Activity calls are given as the source filed them. The calls are words filed in the database; no cut-off is given here.

Assays:
[1] = Dissociation constant in water; type: physicochemical
[2] = Concentration producing 50% inhibition of carbonic anhydrase taken from mouse erythrocytes
How it was run: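 Colorimetric assay, modified from Philpot and Philpot, run in an ice bath with about 2 enzyme units. Inhibitor was preincubated with enzyme for 5 min before substrate was added. Activity was expressed as EU = (T0 − T)/T from the uncatalyzed and catalyzed reaction times in seconds. The 50% inhibitory concentration was read graphically.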

Mus musculus [3] = assay: Effective dose of perorally administered, that gives protection against max electroshock in mice; type: functional; conditions: po
How it was run: (§1)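 Male mice of 18–28 g, with weights within ±2 g of the assay mean, in groups of ten. Vehicle controls were included. Corneal electrodes delivered 200 ms at 20 mA (mean weight ≤20 g) or 25 mA, the current giving maximal tonic extensor convulsion in untreated mice.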

[4] = Anticonvulsant potency ratio expressed as ratio ED50 of UK-12130 to that of compound during separate electroshock experiments; type: functional
Mus musculus [5] = assay: Effective dose of perorally administered compound that gives protection against max electroshock in mice; inactive; type: functional, organism-based
How it was run: as §1, with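 “ten. Compound was ball-milled in 0.1% (v/v) Tween-80 in saline and given by gavage at 2.5, 6.25 and 16 mg/kg, 2 h before shock.” for “ten.”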

[6] = Dissociation constant in 30% aqueous methanol; type: physicochemical

| Structure (SMILES) | ED50 (Mus musculus [3]) [mg/kg] | Ratio [4] | other results |
| --- | --- | --- | --- |
| NS(=O)(=O)c1ccc(S(=O)(=O)c2ccc(F)cc2)s1 | 2 | 4 | pKa [1]: 8.29; Concentration [2]: 9 nM |
| NS(=O)(=O)c1ccc(Sc2cccc(C(F)(F)F)c2)s1 | 6 | 1.3 | – |
| CC(=O)Nc1ccc([S+]([O-])c2ccc(S(N)(=O)=O)s2)cc1 (centres undefined) | 4 | 1.5 | – |
| CS(=O)(=O)c1ccc(S(=O)(=O)c2ccc(S(N)(=O)=O)s2)cc1 | 4 | 1.75 | – |
| CC(=O)Nc1ccc(Sc2ccc(S(N)(=O)=O)s2)cc1 | 9 | 1.1 | – |
| Cc1ccc(Sc2ccc(S(N)(=O)=O)s2)cc1 | > 40 | < 0.2 | – |
| CC(=O)c1cccc(S(=O)(=O)c2ccc(S(N)(=O)=O)s2)c1 | 3 | 2.3 | – |
| NS(=O)(=O)c1ccc(Sc2ccc(Br)cc2)s1 | > 6 | < 1.2 | – |
| CC(=O)Nc1ccc(Sc2cc(Cl)c(S(N)(=O)=O)s2)cc1 | 5 | 1.4 | – |
| COC1CCN(S(=O)(=O)c2ccc(S(N)(=O)=O)c(Cl)c2)CC1 | – | – | Concentration [2]: 190 nM |
| NS(=O)(=O)c1ccc(Sc2ccc(O)cc2)s1 | – | – | ED50 (Mus musculus [5]): inactive |
| NC(=O)c1ccc(S(=O)(=O)c2ccc(S(N)(=O)=O)s2)cc1 | 4 | 2 | – |
| NS(=O)(=O)c1ccc([S+]([O-])c2cccc(F)c2)s1 (centres undefined) | 2.5 | 3.2 | – |
| Cc1ccc([S+]([O-])c2ccc(S(N)(=O)=O)s2)cc1 (centres undefined) | > 6 | < 1.3 | – |
| NS(=O)(=O)c1cc(Br)c(S(=O)(=O)c2ccccc2)s1 | 3 | 2.3 | pKa [1]: 7.98; Concentration [2]: 4.2 nM |
| NS(=O)(=O)c1ccc(Sc2ccc(F)cc2)s1 | 7 | 1 | – |
| NS(=O)(=O)c1cc(Br)c(Sc2ccccc2)s1 | – | – | ED50 (Mus musculus [5]): inactive |
| NS(=O)(=O)c1ccc([S+]([O-])c2ccc(Cl)cc2)s1 (centres undefined) | 2 | 3.5 | pKa [1]: 8.57; Concentration [2]: 26 nM |
| COc1ccc(S(=O)(=O)c2ccc(S(N)(=O)=O)s2)cc1 | 6 | 1 | – |
| CN(C)S(=O)(=O)c1ccc(S(=O)(=O)c2ccc(S(N)(=O)=O)s2)cc1 | – | – | ED50 (Mus musculus [5]): inactive |
| NS(=O)(=O)c1ccc(S(=O)(=O)c2ccc(O)cc2)s1 | – | – | ED50 (Mus musculus [5]): inactive |

| Structure (SMILES) | ED50 (Mus musculus [3]) [mg/kg] | Ratio [4] | other results |
| --- | --- | --- | --- |
| Nc1ccc(S(=O)(=O)c2ccc(S(N)(=O)=O)s2)cc1 | 2 | 3.5 | – |
| CC(C)(C)c1ccc(S(=O)(=O)c2ccc(S(N)(=O)=O)s2)cc1 | – | – | ED50 (Mus musculus [5]): inactive |
| CC(C)C(=O)Nc1ccc(Sc2ccc(S(N)(=O)=O)s2)cc1 | – | – | ED50 (Mus musculus [5]): inactive |
| CC(=O)Nc1nnc(S(N)(=O)=O)s1 [ACETAZOLAMIDE] | 36 | – | Concentration [2]: 20 nM |
| CC(=O)Nc1ccc(S(=O)(=O)c2ccc(S(N)(=O)=O)s2)cc1 | 2 | 4 | – |
| COc1ccc([S+]([O-])c2ccc(S(N)(=O)=O)s2)cc1 (centres undefined) | > 6 | < 1.3 | – |
| COc1ccc(Sc2ccc(S(N)(=O)=O)s2)cc1 | > 40 | < 0.2 | – |
| NS(=O)(=O)c1ccc([S+]([O-])c2ccc(Br)cc2)s1 (centres undefined) | 5 | 1.4 | – |
| NS(=O)(=O)c1ccc(S(=O)(=O)c2ccc(Cl)cc2)s1 | 3 | 2.3 | – |
| NS(=O)(=O)c1sc(Sc2ccccc2)cc1Cl | – | – | ED50 (Mus musculus [5]): inactive |
| NS(=O)(=O)c1ccc(S(=O)(=O)c2cccc(C(F)(F)F)c2)s1 | 5 | 1.6 | – |
| NS(=O)(=O)c1ccc(Sc2cccc(F)c2)s1 | > 6 | < 1.3 | – |
| NS(=O)(=O)c1ccc(S(=O)(=O)c2cccc(F)c2)s1 | 2 | 3.5 | – |
| CN(C)S(=O)(=O)c1ccc(Sc2ccc(S(N)(=O)=O)s2)cc1 | > 6 | < 1.3 | – |
| NS(=O)(=O)c1ccc(Sc2ccccc2)s1 | 19 | 0.3 | – |
| CSc1ccc(Sc2ccc(S(N)(=O)=O)s2)cc1 | 4 | 1.75 | – |
| Cc1ccccc1Sc1ccc(S(N)(=O)=O)s1 | > 16 | < 0.5 | – |
| CS(=O)(=O)c1ccc(Sc2ccc(S(N)(=O)=O)s2)cc1 | 5 | 1.4 | – |
| CS(=O)(=O)c1ccc([S+]([O-])c2ccc(S(N)(=O)=O)s2)cc1 (centres undefined) | > 16 | < 0.4 | – |
| NS(=O)(=O)c1ccc(S(=O)(=O)c2ccc(Br)cc2)s1 | 4 | 1.75 | – |
| NS(=O)(=O)c1ccc(S(=O)(=O)c2ccc3ccccc3c2)s1 | 8 | 0.75 | – |

| Structure (SMILES) | ED50 (Mus musculus [3]) [mg/kg] | Ratio [4] | other results |
| --- | --- | --- | --- |
| Cc1ccccc1S(=O)(=O)c1ccc(S(N)(=O)=O)s1 | 6 | 1.2 | – |
| NS(=O)(=O)c1ccc(Sc2cccc(Cl)c2)s1 | > 6 | < 1.2 | – |
| NS(=O)(=O)c1ccc(Sc2ccc3ccccc3c2)s1 | – | – | ED50 (Mus musculus [5]): inactive |
| NS(=O)(=O)c1cc(Cl)c(Sc2ccccc2)s1 | – | – | ED50 (Mus musculus [5]): inactive |
| CC(C)(C)c1ccc(Sc2ccc(S(N)(=O)=O)s2)cc1 | – | – | ED50 (Mus musculus [5]): inactive |
| NS(=O)(=O)c1cc(Cl)c(S(=O)(=O)c2ccccc2)s1 | 3 | 2.3 | – |
| NS(=O)(=O)c1cc(Cl)c([S+]([O-])c2ccccc2)s1 (centres undefined) | > 6 | < 1.3 | – |
| CC(=O)Nc1ccc(S(=O)(=O)c2cc(Cl)c(S(N)(=O)=O)s2)cc1 | > 6 | < 1.3 | – |
| CC(C)C(=O)Nc1ccc(S(=O)(=O)c2ccc(S(N)(=O)=O)s2)cc1 | 4 | 2 | – |
| NS(=O)(=O)c1sc(S(=O)(=O)c2ccccc2)cc1Cl | 33 | 0.2 | – |
| Cc1cc(S(N)(=O)=O)sc1S(=O)(=O)c1ccccc1 | 3 | 2.7 | – |
| Cc1ccc(S(=O)(=O)c2ccc(S(N)(=O)=O)s2)cc1 | 8 | 0.8 | – |
| NS(=O)(=O)c1ccc([S+]([O-])c2ccc(F)cc2)s1 (centres undefined) | 3 | 2 | – |
| NS(=O)(=O)c1ccc(S(=O)(=O)c2ccccc2)cc1 | 10 | 0.9 | pKa [1]: 9.1; Concentration [2]: 64 nM |
| CC(=O)Nc1ccc(S(=O)(=O)c2sc(S(N)(=O)=O)cc2Cl)cc1 | 6 | 1.3 | – |
| CC(=O)Nc1ccc(Sc2sc(S(N)(=O)=O)cc2Cl)cc1 | – | – | ED50 (Mus musculus [5]): inactive |
| NS(=O)(=O)c1ccc([S+]([O-])c2ccccc2)s1 (centres undefined) | 2 | 3.5 | – |
| NS(=O)(=O)c1ccc([S+]([O-])c2cccc(Cl)c2)s1 (centres undefined) | 4 | 1.75 | – |
| NS(=O)(=O)c1ccc(S(=O)(=O)c2ccccc2)s1 | 2 | 3.5 | – |
| Nc1ccc(Sc2ccc(S(N)(=O)=O)s2)cc1 | 7 | 1 | – |
| NS(=O)(=O)c1ccc(Sc2ccc(Cl)cc2)s1 | 3 | 2 | pKa [6]: 9.19; Concentration [2]: 3 nM |
